We go through 70 compounds from ChEMBL document CHEMBL4513216, “Probing the Open Global Health Chemical Diversity Library for Multistage-Active Starting Points for Next-Generation Antimalarials” (ACS Infect Dis, 2020).

The nature of the data set: Toxicity liver stage against HepG2, at 10uM. On the set-up: test concentration 10 uM, cell line HepG2-A16-CD81EGFP. Format: cell-based. The note with it: human, HepG2-A16-CD81EGFP cells; read-out: INHIBITION
A digest of the protocol:
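Uninfected HepG2-A16-CD81EGFP cells, 3 × 10^3 per well, 1536-well, plated on prespotted compound at 10 μM final, parasite-free screening media added to match infected plates; puromycin 10 μM positive, DMSO 0.5% negative; run in parallel with 48 h PbLuc assay at 37 °C, 5% CO2; viability by CellTiter-Glo luminescence, normalized to controls.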
Turning to `COc1ccccc1C(=O)Nc1ccc([C@@H](O)[C@H]2COCC(=O)N2)cc1`, the cytotoxicity at 10 µM was determined as 1.17%.
Consider `CN1C[C@@H](NC(=O)C2CC2)C[C@H]1c1nc(-c2cnccn2)no1`, for which the cytotoxicity at 10 µM is 0.611%.
As to `COCCNc1nc(N2CCCC2)nc2nccnc12`, the cytotoxicity at 10 µM stood at 0.649%.
With `COc1ccc(NC(=O)c2nc(C)sc2C(C)C)cn1`, the cytotoxicity at 10 µM amounted to 0.847%.
As for `CC(=O)c1c(C)nn(CC(=O)Nc2ccc(Br)cc2)c1C`, the cytotoxicity at 10 µM was -9.87%.
As for `COc1ccc(OC)c(-c2cc(C(=O)NCC3(CO)CC3)n(C)n2)c1`, the cytotoxicity at 10 µM is -2.46%.
For `COc1c2ccc(C(=O)NCCCn3ncccc3=O)cc2nn1C`, the cytotoxicity at 10 µM is 0.905%.
`CC(=O)N1CCc2[nH]c(=O)ccc2C1`: the cytotoxicity at 10 µM was determined as 0.351%.
With `O=C1Nc2ccccc2C1C1CCN(C(=O)C2CC2)CC1` (stereo not given), the cytotoxicity at 10 µM was -1.24%.
For the compound `O=C(C1CCCC1)N1C[C@@H]2CCNC[C@@H]21`, the cytotoxicity at 10 µM is -0.155%.
Consider `Cc1occc1C(=O)N1CCn2c(Cn3cncn3)cnc2C1C` (stereo not given), for which the cytotoxicity at 10 µM is -5.17%.
Regarding `CC(C)CCN1C2(CCN(C(=O)N(C)C)C2)c2ccccc2S1(=O)=O` (stereo not given), the cytotoxicity at 10 µM is 2.11%.
In the case of `CCOC(=O)N1CCN(c2nc(NCCO)c3ccccc3n2)CC1`, the cytotoxicity at 10 µM was -1.32%.
Take `COCC(=O)NCCn1ccc2c(OC)cccc21`: the cytotoxicity at 10 µM was found to be 3.07%.
Then `O=C(COc1coc(CN2CCOCC2)cc1=O)c1ccc(Cl)cc1`, with -10.6%; and `Cn1ncc(C(=O)O)c1C(=O)Nc1nc2ccc(Br)cc2s1`, with 12.5%; and `COCCNC(=O)CN1CC=C(n2c(C)nc(=O)c3ccccc32)CC1`, with -5.45%.
The same measure for `CC(=O)N1CCCC1(C(=O)N1CCCC1)c1cnccn1` (stereo not given): 0.142%; for `Cn1ncc(Cl)c1C(=O)NCCN1CCC(O)(c2ccc(F)cc2)CC1`: 4.71%.
For `Cn1cnc(NC(=O)C2CC(=O)N(c3cccc(F)c3)C2)n1` (stereo not given), the cytotoxicity at 10 µM came out at 4.28%.
On to `Cc1ccc(S(=O)(=O)N2CC[C@@H]3C[C@H](NC(=O)c4n[nH]cc4Cl)[C@@H]32)cc1`, for which the cytotoxicity at 10 µM was 4.31%.
In the case of `COCC(=O)N[C@@H]1CN(Cc2c[nH]nc2-c2cccs2)C[C@H]1O`, the cytotoxicity at 10 µM worked out at 1.48%.
As for `Cc1cc(N2CCN(C(=O)c3cccnc3)CC2)nc(C)n1`, the cytotoxicity at 10 µM was found to be 4.28%.
Take `NC(=O)c1cn[nH]c1C1CCCN1C(=O)c1ccccc1` (stereo not given): the cytotoxicity at 10 µM came to 0.00505%.
Regarding `CCC(CN1CCCC1)NC(=O)Cc1c(C)[nH]c2cc(C)cc(C)c12` (stereo not given), the cytotoxicity at 10 µM turned out to be 2.73%.
Take `CCC(CN1CCOCC1)NC(=O)Cc1c(C)[nH]c2cc(C)cc(C)c12` (stereo not given): the cytotoxicity at 10 µM is 19.6%.
In the case of `CC(C)c1ncc(CN2CCOC(C(=O)Nc3ccccc3)C2)cn1` (stereo not given), the cytotoxicity at 10 µM was -25.3%.
Then `Cc1ccc(-c2cc(N)c(=O)n(CC(=O)NC3CCCC3)n2)s1`, with -20.3%; and `CC(=O)N1CCCC(Cc2cnc(C(=O)N3CCC(C)CC3)cn2)C1` (stereo not given), with 4.82%.
As to `O=c1oc(-c2cccs2)nn1CC1(O)CCCCC1`, the cytotoxicity at 10 µM is 8.52%.
For the compound `COCC(O)CN1CCC(NC(=O)c2cccc(C)c2)CC1` (stereo not given), the cytotoxicity at 10 µM is 1.44%.
The same measure for `Cc1cc(NC(=O)NC(C)CO)ccc1OCC(F)(F)F` (stereo not given): 5.2%.
In the case of `CSc1ccc(C(C)NC(=O)c2cc(C)on2)cc1` (stereo not given), the cytotoxicity at 10 µM amounted to 6.01%.
As to `Cc1cc(C)cc(N(C)S(=O)(=O)c2cc3c(c(C(=O)O)c2)OCCO3)c1`, the cytotoxicity at 10 µM is -4.02%.
For `Cn1cc(C(=O)CC2CCCN2C(=O)c2ccc(Cl)cn2)cn1` (stereo not given), the cytotoxicity at 10 µM is -9.23%.
For `O=c1[nH]c(CN2CCN(CC(F)(F)F)CC2)nc2ccccc12`, the cytotoxicity at 10 µM is 10.2%.
Consider `CCc1nc(CCNC(=O)NC2CCN(C(C)C)C2)sc1C` (stereo not given), for which the cytotoxicity at 10 µM was -7.63%.
`CC(C(=O)Nc1ccc(Cl)cn1)N1CCc2nn(C)c(=O)cc2C1` (stereo not given): the cytotoxicity at 10 µM was determined as 4.81%.
Turning to `CS(=O)(=O)c1ccc(OCCNCc2cccc(Cl)c2)cc1`, the cytotoxicity at 10 µM was -4.43%.
Regarding `CN(Cc1nccn1CC(F)(F)F)C(=O)c1ccc2c(c1)OCO2`, the cytotoxicity at 10 µM was 1.09%.
As to `Cc1noc(CNc2cccc(C(=O)N3CCCC(O)C3)c2)n1` (stereo not given), the cytotoxicity at 10 µM was -0.961%.
For the compound `c1ccc(-c2noc(C3CCN(CCn4cccn4)CC3)n2)cc1`, the cytotoxicity at 10 µM was 2.86%.
As to `O=C(C1CC(=O)N(c2ccccc2Br)C1)N1CCC2(CC1)OCCO2` (stereo not given), the cytotoxicity at 10 µM was 11.3%.
With `O=C(NCC1CC1)Nc1cccc(N2CCN(CC3CC3)CC2)c1`, the cytotoxicity at 10 µM is -13.3%.
For the compound `O=C1CCCCCN1CCC(=O)N1CCCC(c2ccn[nH]2)C1` (stereo not given), the cytotoxicity at 10 µM turned out to be 9.01%.
Turning to `Cc1n[nH]c(C)c1CCN(C)C(=O)c1ccc(CN2CCCCC2)cc1`, the cytotoxicity at 10 µM was -9.9%.
For the compound `CN(C)CC1(O)CCCN(Cc2cnc(-c3ccco3)nc2)CC1` (stereo not given), the cytotoxicity at 10 µM was -8.58%.
Regarding `Cc1cccc(NC(=O)N2CCOCC(CN(C)C)C2)c1C` (stereo not given), the cytotoxicity at 10 µM stood at 14.7%.
For `Cc1ccc(F)cc1-n1c(COC(C)C)n[nH]c1=O`, the cytotoxicity at 10 µM was determined as 4.72%.
For the compound `OC1CCN(CCNc2ncc3c(n2)CCN3c2ccccc2)CC1`, the cytotoxicity at 10 µM was determined as 5.84%.
Take `CCCc1cc(C(=O)N(C)Cc2cccc3cnccc23)n(C)n1`: the cytotoxicity at 10 µM worked out at 0.109%.
As for `COc1ccc(CCCC(=O)N2C[C@H](C3CC3)[C@@H](N(C)C)C2)cc1`, the cytotoxicity at 10 µM turned out to be 0.624%.
In the case of `C=C(C)COc1ccc(C(=O)NCC2CC(CC)=NO2)cc1` (stereo not given), the cytotoxicity at 10 µM is -48.2%.
As for `C[C@@H]1CN(Cc2nc(C(N)=O)no2)CC[C@@]1(O)C1CC1`, the cytotoxicity at 10 µM was -50.3%.
Consider `O=C(NCCc1csc(-c2cnccn2)n1)c1cnn[nH]1`, for which the cytotoxicity at 10 µM amounted to 6.46%.
On to `Cn1ccnc1SCCNC1CCN(c2ncccn2)CC1`, for which the cytotoxicity at 10 µM is -7.63%.
With `CN(C(=O)c1ccc(C2CCCO2)s1)C1CCS(=O)(=O)CC1` (stereo not given), the cytotoxicity at 10 µM was 1.72%.
As for `O=C1O[C@@H]2CN(Cc3ccccc3)C[C@@H]2N1CCCN1CCOCC1`, the cytotoxicity at 10 µM is -1.18%.
The same measure for `c1cnn(Cc2nnc(C3CCN(C4CCOCC4)CC3)n2C2CC2)c1`: -15.2%.
As to `COCc1cn([C@@H]2c3ccccc3C3(CCNCC3)[C@H]2O)nn1`, the cytotoxicity at 10 µM was found to be 1.2%.
Take `O=C(CN1CCOC(Cn2cccn2)C1)NCCc1cccs1` (stereo not given): the cytotoxicity at 10 µM was -11.3%.
Then `Cc1ccnn1CCC(=O)N1CCCC1c1cc2cccnc2[nH]1` (stereo not given), with 9.17%; and `O=C(CCN1CCCC1)Nc1c2c(cc3c1CCC3)CCC2`, with 6.3%; and `Cc1occc1C(=O)N1CCc2c(CNS(C)(=O)=O)cncc2C1`, with 8.68%.
For `COc1cc(COCC2CCN(Cc3ccccn3)CC2)cc(OC)c1`, the cytotoxicity at 10 µM was -3.36%.
Turning to `c1cncc(CN2CCC(c3ccc4c(c3)OCO4)CC2)c1`, the cytotoxicity at 10 µM is -0.415%.
Take `CCN1CCc2cc(-c3cncn3CC(=O)NC(C)(C)C)ccc21`: the cytotoxicity at 10 µM is -18.9%.
The same measure for `CC(=O)N1CC(=O)N(c2cnn(C)c2)CC12CCN(Cc1cccs1)C2` (stereo not given): 2.26%; for `CCN1CCn2c(C)cnc2C12CCN(C(=O)NC)CC2`: 0.906%; for `CC(C)n1c(=O)[nH]c2cn(-c3ccccc3)c(=O)n21`: -7.01%.
